From ChEMBL document CHEMBL4616671, “Identification of N-Phenyl-7H-pyrrolo[2,3-d]pyrimidin-4-amine Derivatives as Novel, Potent, and Selective NF-κB Inducing Kinase (NIK) Inhibitors for the Treatment of Psoriasis” (J Med Chem, 2020) come the findings set out here.

By IC50 is commonly meant the concentration that inhibits the measured activity by half. As a reminder, the inhibition is the share of the control response that was lost under treatment. In general, clearance refers to the volume of plasma or blood freed of the substance per unit of time. As a reminder, the Tmax is the time at which the peak concentration occurs. Broadly, the bioavailability is dose-corrected exposure relative to a reference, in per cent.

Data set [1] deals with Mitogen-activated protein kinase kinase kinase 14 (Homo sapiens, UniProt Q99558). The data set is described as follows: Inhibition of human NIK using myelin basic protein as substrate in presence of [gamma33P]ATP by hotspot assay.
The next data set has as its target Aurora kinase B (Homo sapiens, UniProt Q96GD4). As to the kind of experiment: Inhibition of human Aurora B using [H-LRRASLG] as substrate in presence of [gamma33P]ATP by hotspot assay.
In data set [2] the target is Tyrosine-protein kinase JAK1 (Homo sapiens, UniProt P23458). The data set is described as follows: Inhibition of human JAK1 using poly[Glu:Tyr] (4:1) as substrate in presence of [gamma33P]ATP by hotspot assay.
In another data set the test system is T-cell. The data set is described as follows: Antiinflammatory activity in mouse T cells assessed as inhibition of conA-induced induced T cell proliferation at 2 uM incubated for 48 hrs by CCK8 assay relative to control. Type of data set: functional. In general terms: Tetrazolium dyes change colour on reduction, which living cells bring about.
For data set [3], the species on record is Homo sapiens. As to the kind of experiment: Selectivity ratio of IC50 for human Aurora B to IC50 for human NIK.
The species entered for data set [4] is Homo sapiens. As to the kind of experiment: Selectivity ratio of IC50 for human ACK1 to IC50 for human NIK.
Data set [5] in a line: Elimination half life in human liver microsomes incubated for 10 mins followed by potassium phosphate buffer addition and measured after 5 to 60 mins by LC-MS/MS analysis. Type of data set: ADME, Microsome. Particulars: read-out: beta t1/2. A digest of the protocol:
(§1)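 Rat, dog, monkey or human liver microsomes pre-incubated with compound at 37 °C for 10 min; reaction started after pre-warming and stopped at 5, 15, 30, 60 min with chilled quench containing tolbutamide and labetalol. No-cofactor control in 100 mM potassium phosphate for 60 min. LC-MS/MS analysis; first-order fit: k = −slope, T1/2 = 0.693/k, CLint = k/microsomal protein concentration.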
Background: Liver microsomes are vesicles of endoplasmic reticulum, rich in cytochrome P450 enzymes.

Data set [6] is described as follows: Intrinsic clearance in monkey liver microsomes assessed as per mg of protein incubated for 10 mins followed by potassium phosphate buffer addition and measured after 5 to 60 mins by LC-MS/MS analysis. Type of data set: ADME, Macaca mulatta, Microsome. The following applies: rhesus monkey, read-out: CLH. A digest of the protocol:
as §1

The nature of data set [7]: Intrinsic clearance in dog liver microsomes assessed as per mg of protein incubated for 10 mins followed by potassium phosphate buffer addition and measured after 5 to 60 mins by LC-MS/MS analysis. Particulars: read-out: CLH. Type of data set: ADME, Canis lupus familiaris, Microsome. A digest of the protocol: as §1
Data set [8] in a line: Intrinsic hepatic clearance in monkey. Type of data set: ADME, Macaca mulatta. The following applies: rhesus monkey, in vivo. A digest of the protocol:
(§2)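 Scaled from microsomal intrinsic clearance: CLint,in vitro × microsomal protein per g liver × liver weight per kg body weight.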

The nature of data set [9]: Intrinsic hepatic clearance in rat. Type of data set: ADME. The following applies: in vivo. A digest of the protocol: as §2
Data set [10] in a line: Clearance in Sprague-Dawley rat at 1 mg/kg, iv administered as single bolus dose by LC-MS/MS analysis. Type of data set: ADME, organism-based. The following applies: in vivo.
A short description of data set [11]: Tmax in Sprague-Dawley rat at 10 mg/kg, po administered via gavage by LC-MS/MS analysis. Type of data set: ADME, organism-based. Particulars: in vivo. A digest of the protocol:
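SD rats, 3 per group. Single IV bolus at 1 mg/kg in DMSO:PEG200:saline 20:20:60 (0.2 mg/mL), or oral gavage at 10 mg/kg as suspension in 0.5% CMC-Na/0.2% Tween 80 (1 mg/mL). Plasma protein-precipitated with acetonitrile containing internal standards, then quantified by LC-MS/MS. Parameters derived by noncompartmental analysis. Mean ± SD.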

The nature of data set [12]: Oral bioavailability in Sprague-Dawley rat at 10 mg/kg administered via gavage by LC-MS/MS analysis. It is filed as ADME, organism-based. The following applies: in vivo.
The target of data set [13] is Mitogen-activated protein kinase kinase kinase 14 (Mus musculus) (UniProt Q9WUL6). As to the kind of experiment: Inhibition of NIK in mouse J774 cells assessed as reduction in LPS-induced IL6 mRNA level by SYBR green dye-based quantitative PCR analysis. Type of data set: cell-based. A digest of the protocol: (§3)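 LPS-stimulated J774 macrophages; mRNA quantified by qPCR using 4 µL cDNA plus 16 µL master mix per reaction. Mean ± SD of three biological replicates; significance by two-tailed Student's t-test against the model group.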

Data set [14] has as its system J774. As to the kind of experiment: Antiinflammatory activity in mouse J774 cells assessed as reduction in LPS-induced CCL3 mRNA level by SYBR green dye-based quantitative PCR analysis. Type of data set: functional, cell-based. A digest of the protocol:
as §3

Data set [15] deals with J774. The data set is described as follows: Antiinflammatory activity in mouse J774 cells assessed as reduction in LPS-induced NOS2 mRNA level by SYBR green dye-based quantitative PCR analysis. Type of data set: functional, cell-based. A digest of the protocol:
as §3

For data set [16], the system named is Mus musculus. The data set is described as follows: Protection against IMQ-induced dermatitis in C57 mouse model of psoriasis assessed as reduction in skin swelling at 60 to 120 mg/kg, ig administered once daily starting from day 3 post IMQ-challenge and measured 2 days post-last dose of IMQ. It is filed as functional, organism-based. A digest of the protocol:
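C57 mice given 5% imiquimod cream on the back once daily for 7 days; intragastric dosing 60 or 120 mg/kg once daily from day 3 to end, n = 6 per group. Dorsal skin phenotype assessed by imaging.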

Data set [17] has as its system Mus musculus. As to the kind of experiment: Suppression of IMQ-induced psoriasis in ig dosed C57 mouse assessed as reduction in serum IL-17A level administered once daily starting from day 3 post IMQ-challenge and measured 2 days post-last dose of IMQ by ELISA. It is filed as functional, organism-based. A digest of the protocol: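 IMQ-induced C57 mice (5% cream 7 days; 60 or 120 mg/kg i.g. daily from day 3). Blood collected at end of dosing, held 12 h at 4 °C, centrifuged; serum IL-17A by ELISA. Mean ± SEM.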
(In general: An ELISA detects its analyte on a solid surface through an enzyme-linked reagent.)

Data set [18] has as its target Mitogen-activated protein kinase kinase kinase 14 (Mus musculus) (UniProt Q9WUL6). The data set is described as follows: In vivo inhibition of NIK in po dosed C57 mouse model of IMQ-induced psoriasis assessed as reduction in P52 expression in back skin administered starting from day 3 post IMQ-challenge and measured 2 days post-last dose of IMQ by Western blot analysis. Type of data set: functional, organism-based. A digest of the protocol:
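IMQ-induced psoriasis in C57 mice, 5% cream daily for 7 days, oral dosing 60 or 120 mg/kg from day 3. Back-skin protein extracts probed by western blot for p100 and p52; band optical density normalized to GAPDH.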

Data set [19] shares this target. The data set is described as follows: In vivo inhibition of NIK in C57 mouse model of IMQ-induced psoriasis assessed as reduction in NF-kappaB signalling in back skin by measuring decrease in TNF-alpha mRNA level at 60 to 120 mg/kg, po administered starting from day 3 post IMQ-challenge and measured 2 days post-last dose of IMQ by qPCR analysis. Type of data set: functional, organism-based. A digest of the protocol: (§4)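 IMQ psoriasis model: 5% imiquimod cream applied to C57 mouse back skin once daily for seven days; oral dosing 60 or 120 mg/kg once daily from day 3, n = 6 per group. Back-skin mRNA measured by qPCR.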

Data set [20] shares this target. The data set is described as follows: In vivo inhibition of NIK in C57 mouse model of IMQ-induced psoriasis assessed as reduction in NF-kappaB signalling in back skin by measuring decrease in mRNA IL-6 level at 60 to 120 mg/kg, po administered starting from day 3 post IMQ-challenge and measured 2 days post-last dose of IMQ by qPCR analysis. Type of data set: functional, organism-based. A digest of the protocol: as §4

Data set [21] has the same target. As to the kind of experiment: In vivo inhibition of NIK in C57 mouse model of IMQ-induced psoriasis assessed as reduction in NF-kappaB signalling in back skin by measuring decrease in mRNA IL-12 level at 60 to 120 mg/kg, po administered starting from day 3 post IMQ-challenge and measured 2 days post-last dose of IMQ by qPCR analysis. It is filed as functional, organism-based. A digest of the protocol:
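C57 mice had 5% imiquimod cream applied to the back skin once daily for seven consecutive days. Oral gavage dosing at 60 or 120 mg/kg once daily started on day 3 and continued to the end, with n = 6 per group alongside normal and IMQ-only model groups. Back-skin mRNA was quantified by qPCR.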

The structures appear in SMILES notation. Activity calls are given as the source filed them. No cut-off for these calls is given here.

Sequence of Mitogen-activated protein kinase kinase kinase 14 (Mus musculus) (Q9WUL6 whole entry): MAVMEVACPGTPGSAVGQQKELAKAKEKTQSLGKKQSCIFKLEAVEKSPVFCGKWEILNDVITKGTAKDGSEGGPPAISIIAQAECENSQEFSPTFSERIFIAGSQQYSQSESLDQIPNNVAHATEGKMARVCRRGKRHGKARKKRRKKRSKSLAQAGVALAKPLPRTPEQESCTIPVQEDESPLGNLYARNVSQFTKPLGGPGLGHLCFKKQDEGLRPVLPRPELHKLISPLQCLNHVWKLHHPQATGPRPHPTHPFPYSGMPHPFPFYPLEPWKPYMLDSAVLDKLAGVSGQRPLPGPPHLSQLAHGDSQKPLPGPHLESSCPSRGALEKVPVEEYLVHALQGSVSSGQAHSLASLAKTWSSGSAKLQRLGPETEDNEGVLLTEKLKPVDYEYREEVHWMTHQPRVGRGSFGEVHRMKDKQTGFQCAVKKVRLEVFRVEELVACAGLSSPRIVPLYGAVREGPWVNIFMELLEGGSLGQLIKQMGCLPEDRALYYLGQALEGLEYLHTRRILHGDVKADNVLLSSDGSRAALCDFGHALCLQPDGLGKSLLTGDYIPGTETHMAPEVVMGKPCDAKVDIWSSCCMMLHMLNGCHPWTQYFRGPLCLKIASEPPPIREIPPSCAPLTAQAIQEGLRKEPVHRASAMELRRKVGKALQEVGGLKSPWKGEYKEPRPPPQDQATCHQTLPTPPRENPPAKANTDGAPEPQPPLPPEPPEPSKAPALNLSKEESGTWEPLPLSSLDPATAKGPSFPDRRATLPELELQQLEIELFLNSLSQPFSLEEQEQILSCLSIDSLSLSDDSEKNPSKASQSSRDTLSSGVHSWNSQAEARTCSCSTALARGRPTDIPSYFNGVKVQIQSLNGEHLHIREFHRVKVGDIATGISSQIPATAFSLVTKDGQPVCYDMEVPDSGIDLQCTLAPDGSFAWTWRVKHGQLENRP
Sequence of Mitogen-activated protein kinase kinase kinase 14 (Q99558 whole entry): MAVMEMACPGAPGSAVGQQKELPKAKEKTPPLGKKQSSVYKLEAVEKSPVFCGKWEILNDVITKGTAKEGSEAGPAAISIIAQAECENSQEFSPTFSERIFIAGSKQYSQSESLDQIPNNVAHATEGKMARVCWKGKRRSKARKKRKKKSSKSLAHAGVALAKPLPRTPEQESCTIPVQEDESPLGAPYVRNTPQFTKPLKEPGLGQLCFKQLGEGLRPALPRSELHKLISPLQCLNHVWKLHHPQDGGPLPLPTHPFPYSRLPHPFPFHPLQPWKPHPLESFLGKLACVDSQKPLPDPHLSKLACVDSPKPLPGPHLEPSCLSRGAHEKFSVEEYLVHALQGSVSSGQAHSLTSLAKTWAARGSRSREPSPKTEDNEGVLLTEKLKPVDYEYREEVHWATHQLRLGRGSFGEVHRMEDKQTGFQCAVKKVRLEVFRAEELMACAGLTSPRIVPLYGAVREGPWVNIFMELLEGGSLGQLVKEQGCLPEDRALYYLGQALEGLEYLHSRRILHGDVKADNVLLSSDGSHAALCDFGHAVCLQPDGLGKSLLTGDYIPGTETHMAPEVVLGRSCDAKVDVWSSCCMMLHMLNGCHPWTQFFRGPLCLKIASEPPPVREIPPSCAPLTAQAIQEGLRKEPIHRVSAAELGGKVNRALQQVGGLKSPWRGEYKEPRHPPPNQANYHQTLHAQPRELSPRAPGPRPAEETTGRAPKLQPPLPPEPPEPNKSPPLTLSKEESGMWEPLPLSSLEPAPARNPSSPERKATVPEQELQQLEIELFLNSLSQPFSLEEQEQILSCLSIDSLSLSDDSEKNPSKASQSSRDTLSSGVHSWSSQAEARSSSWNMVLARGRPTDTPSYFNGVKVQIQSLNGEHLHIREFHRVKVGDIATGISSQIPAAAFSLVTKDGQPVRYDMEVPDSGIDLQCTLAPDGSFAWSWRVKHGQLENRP
Sequence of Tyrosine-protein kinase JAK1 (P23458 whole entry): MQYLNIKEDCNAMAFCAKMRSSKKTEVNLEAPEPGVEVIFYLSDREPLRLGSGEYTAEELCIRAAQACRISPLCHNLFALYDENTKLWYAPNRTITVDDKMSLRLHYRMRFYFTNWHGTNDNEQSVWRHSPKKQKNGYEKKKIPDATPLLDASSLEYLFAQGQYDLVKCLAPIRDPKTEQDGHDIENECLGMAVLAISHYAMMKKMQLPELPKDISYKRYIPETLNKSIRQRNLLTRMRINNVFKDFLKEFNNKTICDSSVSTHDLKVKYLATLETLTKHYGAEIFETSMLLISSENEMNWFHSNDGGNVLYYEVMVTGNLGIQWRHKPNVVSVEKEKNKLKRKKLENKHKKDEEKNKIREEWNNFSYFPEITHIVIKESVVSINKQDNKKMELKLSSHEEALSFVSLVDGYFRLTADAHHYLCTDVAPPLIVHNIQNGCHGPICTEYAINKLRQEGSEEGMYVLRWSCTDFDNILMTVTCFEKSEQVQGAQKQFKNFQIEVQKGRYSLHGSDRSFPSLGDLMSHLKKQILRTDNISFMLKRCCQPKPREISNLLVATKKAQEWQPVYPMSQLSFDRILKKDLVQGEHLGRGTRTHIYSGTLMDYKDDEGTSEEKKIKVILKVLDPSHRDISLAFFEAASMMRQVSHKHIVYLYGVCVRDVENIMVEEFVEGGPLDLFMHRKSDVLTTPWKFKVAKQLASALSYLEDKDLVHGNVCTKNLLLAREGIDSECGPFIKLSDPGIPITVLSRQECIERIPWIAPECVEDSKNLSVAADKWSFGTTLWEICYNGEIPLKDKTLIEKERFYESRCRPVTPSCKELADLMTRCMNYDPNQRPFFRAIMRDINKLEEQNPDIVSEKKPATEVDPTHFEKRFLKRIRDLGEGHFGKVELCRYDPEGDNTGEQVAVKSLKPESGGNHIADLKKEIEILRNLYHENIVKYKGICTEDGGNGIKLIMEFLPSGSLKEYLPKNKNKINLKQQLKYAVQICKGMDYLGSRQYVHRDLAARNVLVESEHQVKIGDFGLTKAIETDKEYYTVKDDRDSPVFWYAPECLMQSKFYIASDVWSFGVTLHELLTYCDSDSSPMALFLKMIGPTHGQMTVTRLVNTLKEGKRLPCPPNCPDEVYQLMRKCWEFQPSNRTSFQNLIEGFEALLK
Sequence of Aurora kinase B (Q96GD4 whole entry): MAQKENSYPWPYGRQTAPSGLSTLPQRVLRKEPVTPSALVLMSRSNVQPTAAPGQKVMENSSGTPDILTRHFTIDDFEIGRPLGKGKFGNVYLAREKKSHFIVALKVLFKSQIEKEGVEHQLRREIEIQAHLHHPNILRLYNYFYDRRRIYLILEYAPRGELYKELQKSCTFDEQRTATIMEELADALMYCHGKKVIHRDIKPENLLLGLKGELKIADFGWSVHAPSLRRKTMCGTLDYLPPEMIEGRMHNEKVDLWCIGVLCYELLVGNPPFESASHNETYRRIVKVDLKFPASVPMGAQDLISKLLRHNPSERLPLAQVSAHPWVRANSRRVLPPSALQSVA

Turning to `CC(O)(C#Cc1ccc(N2CCOCC2)c(Nc2ncnc3[nH]ccc23)c1)c1nccs1` (racemic), the results for the IC50 (in data set [1]; on Aurora kinase B; in data set [2]) were 9.7 nM, 43.2 nM and 183 nM, respectively. The inhibition at 2 µM in the data set on T-cell turned out to be 62.3%. The Ratio IC50 in the data set filed under Homo sapiens [3] and in the data set filed under Homo sapiens [4] was 4 to 20 throughout. For the same compound, the half-life in [5] was determined as 42.9 min. Moreover, the microsomal CLint amounted to 76.8 µL/min/mg in [6] and 43.3 µL/min/mg in [7]. For the same compound, the CLH in data set [8] stood at 111 mL/min/kg; in data set [9], 81 mL/min/kg. Also, the clearance in data set [10] came out at 40.3 mL/min/kg. Further, the Tmax in [11] amounted to 50 min. In addition, the bioavailability in [12] was found to be 64%. Also, the inhibition result in [13], in [19], in [20] and in data set [21] was “Active” in each case. The result in the data set on J774 [14], in the data set on J774 [15] and in the data set with Mus musculus [16] was Active. The inhibition result (in the data set with Mus musculus [17]; in data set [18]) was “Dose-dependent effect” each time.
